Reference: ChEMBL document CHEMBL4340559, “Design and synthesis of functionalized coumarins as potential anti-austerity agents that eliminates cancer cells' tolerance to nutrition starvation” (Bioorg Med Chem Lett, 2019)
Calls of active or inactive are those of the source. No cut-off for these calls is given here.

Assays:
[1] = tested on: PANC-1; assay: Antiausteritic activity against human PANC1 cells in nutrient-deprived medium measured after 24 hrs by WST8 assay; format: functional
[2] = tested on: PANC-1; assay: Cytotoxic activity against human PANC1 cells in nutrient-rich medium measured after 24 hrs by WST8 assay; format: cell-based; settings: panc-1, 24 h
[3] = tested on: PANC-1; assay: Inhibition of colony formation in human PANC1 cells at 25 uM in the nutrient rich DMEM media treated for 24 hrs followed by compound washout and subsequent incubation for 10 days by crystal violet staining based assay relative to untreated control; format: functional
Procedure, shortened: (§1)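 PANC-1 cells were exposed 24 h to 12.5, 25 or 50 μM in nutrient-rich DMEM. Medium was then replaced with fresh DMEM and cells grown 10 d to form colonies. Read-out was the average area occupied by colonies relative to untreated control wells. Three replications; significance set at p < 0.05 versus control.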

[4] = tested on: PANC-1; assay: Antiausteritic activity against human PANC1 cells in nutrient deprived medium assessed as leakage of cellular contents into culture media at 1.25 uM after 24 hrs by ethidium bromide/acridine orange staining based phase contrast microscopic method; format: functional, cell-based
Procedure, shortened: (§2)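 PANC-1 cells exposed 24 h in nutrient-deprived medium (NDM) alongside untreated control, then stained with ethidium bromide/acridine orange. AO enters all cells and fluoresces green. EB enters only dead or dying cells and fluoresces red. Cells were scored by fluorescence colour and morphology.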

[5] = tested on: PANC-1; assay: Antiausteritic activity against human PANC1 cells in nutrient deprived medium assessed as plasma blebbing at 1.25 uM after 24 hrs by ethidium bromide/acridine orange staining based phase contrast microscopic method; format: functional, cell-based; procedure, shortened: as §2
[6] = tested on: PANC-1; assay: Inhibition of colony formation in human PANC1 cells at 12.5 uM in the nutrient rich DMEM media treated for 24 hrs followed by compound washout and subsequent incubation for 10 days by crystal violet staining based assay relative to untreated control; format: functional; procedure, shortened: as §1
[7] = tested on: PANC-1; assay: Antiausteritic activity against human PANC1 cells in nutrient deprived medium assessed as inhibition of cell mobility at 5 uM measured within 4 hrs by automated time-lapse microscopic method; format: functional, cell-based
Procedure, shortened: (§3)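 PANC-1 cells in NDM were held in a stage-top incubator with 5 μM compound, with untreated NDM control run alongside. Images were captured every 10 min for 24 h. Mobility, shrinkage and death were followed over time.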

[8] = tested on: PANC-1; assay: Antiausteritic activity against human PANC1 cells in nutrient deprived medium assessed as rupture of cell membrane at 1.25 uM after 24 hrs by ethidium bromide/acridine orange staining based phase contrast microscopic method; format: functional; procedure, shortened: as §2
[9] = tested on: PANC-1; assay: Inhibition of colony formation in human PANC1 cells at 50 uM in the nutrient rich DMEM media treated for 24 hrs followed by compound washout and subsequent incubation for 10 days by crystal violet staining based assay relative to untreated control; format: functional; procedure, shortened: as §1
[10] = tested on: PANC-1; assay: Antiausteritic activity against human PANC1 cells in nutrient deprived medium assessed as appearance of rounded cells at 1.25 uM after 24 hrs by ethidium bromide/acridine orange staining based phase contrast microscopic method; format: functional, cell-based; procedure, shortened: as §2
[11] = tested on: PANC-1; assay: Antiausteritic activity against human PANC1 cells in nutrient deprived medium assessed as cell death at 5 uM measured at 13 to 20 hrs by automated time-lapse microscopic method; format: functional, cell-based; procedure, shortened: as §3
[12] = tested on: PANC-1; assay: Inhibition of colony formation in human PANC1 cells at 12.5 to 50 uM in the nutrient rich DMEM media treated for 24 hrs followed by compound washout and subsequent incubation for 10 days by crystal violet staining based assay; format: functional, cell-based; procedure, shortened: as §1
[13] = tested on: PANC-1; assay: Antiausteritic activity against human PANC1 cells in nutrient deprived medium assessed as cell shrinkage at 5 uM measured at 7 hrs by automated time-lapse microscopic method; format: functional, cell-based; procedure, shortened: as §3

| Structure (SMILES) | PC50 [1] [µM] | Activity [2] | other results |
| --- | --- | --- | --- |
| O=C(NCCCc1ccccc1)c1cc2ccccc2oc1=O | >100 | Non-Toxic | – |
| O=C(NCCCc1ccccc1)c1cc2ccc(O)cc2oc1=O | 0.44 | Non-Toxic | inhibition at 25 µM [3]: 11%; Activity [4]: Active; Activity [5]: Active; inhibition at 12.5 µM [6]: 8%; Activity [7]: Active; Activity [8]: Active; inhibition at 50 µM [9]: 19%; Activity [10]: Active; Activity [11]: Active; inhibition [12]: Dose-dependent effect; Activity [13]: Active |
| O=C(NCc1ccccc1)c1cc2ccc(O)cc2oc1=O | >100 | Non-Toxic | – |
| O=C(NCCCc1ccc(Cl)cc1Cl)c1cc2ccc(O)cc2oc1=O | 3.45 | Non-Toxic | – |
| O=C(NCCCCc1ccccc1)c1cc2ccc(O)cc2oc1=O | 4.7 | Non-Toxic | – |
| O=C(NCCCc1cccc(Cl)c1)c1cc2ccc(O)cc2oc1=O | 3.92 | Non-Toxic | – |
| O=C(NCCCc1cccc(Cl)c1Cl)c1cc2ccc(O)cc2oc1=O | 7.48 | Non-Toxic | – |
| O=C(NCCCc1ccc(Cl)cc1)c1cc2ccc(O)cc2oc1=O | 0.51 | Non-Toxic | – |
| O=C(NCCCc1ccccc1)c1cc2cccc(O)c2oc1=O | 3.28 | Non-Toxic | – |
| O=C(NCCc1ccccc1)c1cc2ccc(O)cc2oc1=O | >100 | Non-Toxic | – |
| O=C(NCCCc1ccccc1Cl)c1cc2ccc(O)cc2oc1=O | 12.6 | Non-Toxic | – |
| O=C(NCCCC1CCCCC1)c1cc2ccc(O)cc2oc1=O | 2.19 | Non-Toxic | – |
| O=C(NCCCc1ccccc1)c1cc2c(O)cccc2oc1=O | >100 | Non-Toxic | – |
| O=C(NCCCc1ccccc1)c1cc2cc(O)ccc2oc1=O | >100 | Non-Toxic | – |
